The text below walks through data of ChEMBL document CHEMBL1275388, “Discovery and synthesis of novel luteolin derivatives as DAT agonists” (Bioorg Med Chem, 2010).

This test deals with Sodium-dependent dopamine transporter (Rattus norvegicus, UniProt P23977). In words: Agonist activity at rat DAT expressed in CHO cells. The format is functional, cell-based. The procedure, abridged: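 CHO cell lines constructed to stably express DAT were used to measure DAT agonistic activity, reported as EC50.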
Sequence of Sodium-dependent dopamine transporter (P23977 whole entry): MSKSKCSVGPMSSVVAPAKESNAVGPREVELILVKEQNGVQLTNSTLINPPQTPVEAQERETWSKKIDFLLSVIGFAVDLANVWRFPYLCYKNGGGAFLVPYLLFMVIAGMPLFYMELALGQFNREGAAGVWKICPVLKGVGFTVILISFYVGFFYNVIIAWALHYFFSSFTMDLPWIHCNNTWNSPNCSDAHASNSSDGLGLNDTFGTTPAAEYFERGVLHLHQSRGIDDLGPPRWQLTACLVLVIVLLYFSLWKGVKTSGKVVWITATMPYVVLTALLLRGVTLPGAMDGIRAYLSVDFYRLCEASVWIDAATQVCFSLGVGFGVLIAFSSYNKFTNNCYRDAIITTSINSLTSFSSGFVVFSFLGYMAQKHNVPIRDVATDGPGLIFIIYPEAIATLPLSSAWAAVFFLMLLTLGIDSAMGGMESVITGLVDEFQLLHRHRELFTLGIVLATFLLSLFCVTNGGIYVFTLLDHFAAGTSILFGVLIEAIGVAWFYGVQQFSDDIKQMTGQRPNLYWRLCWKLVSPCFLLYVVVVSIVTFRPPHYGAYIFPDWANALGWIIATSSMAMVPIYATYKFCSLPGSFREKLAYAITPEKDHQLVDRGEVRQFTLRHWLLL

The term EC50 denotes the concentration giving half of the maximal effect. For `CCCC(=O)Oc1cc(O)c2c(=O)cc(-c3ccc(O)c(O)c3)oc2c1`, the EC50 worked out at 1.69 µM.
With `CCCOc1cc(O)cc2oc(-c3ccc(O)c(O)c3)cc(=O)c12` the figure was 3.07 µM; with `Cc1ccc(C(=O)Oc2cc(O)cc3oc(-c4ccc(O)c(O)c4)cc(=O)c23)cc1`, 6.92 µM.
`CCOc1cc(O)cc2oc(-c3ccc(O)c(O)c3)cc(=O)c12`: the EC50 was determined as 2.21 µM.
For `CC(C)CCOc1cc(O)cc2oc(-c3ccc(O)c(O)c3)cc(=O)c12`, a half-maximal effect (EC50) was put at 3.43 µM.
On to `CC(C)Oc1cc(O)cc2oc(-c3ccc(O)c(O)c3)cc(=O)c12`, for which the EC50 turned out to be 5.43 µM.
Consider `CCCCCCCCOc1cc(O)cc2oc(-c3ccc(O)c(O)c3)cc(=O)c12`, for which the midpoint of the response, the EC50, lay at 16.5 µM.
`CC(C)C(=O)Oc1cc(O)c2c(=O)cc(-c3ccc(O)c(O)c3)oc2c1` yielded an EC50 of 1.38 µM.
Molecule `CCCCOc1cc(O)cc2oc(-c3ccc(O)c(O)c3)cc(=O)c12` displayed a concentration for a half-maximal effect (EC50) of 2.4 µM.
`CCC(=O)Oc1cc(O)c2c(=O)cc(-c3ccc(O)c(O)c3)oc2c1` came in with an EC50 of 1.7 µM.
Next, `COc1cc(OC)c2c(=O)cc(-c3ccc(O)c(O)c3)oc2c1`: 3.42 µM; `CCCCCCCC(=O)Oc1cc(O)cc2oc(-c3ccc(O)c(O)c3)cc(=O)c12`: 8.56 µM.
With `CC(C)COc1cc(O)cc2oc(-c3ccc(O)c(O)c3)cc(=O)c12` the figure was 4.8 µM; with `CCCCCCOc1cc(O)cc2oc(-c3ccc(O)c(O)c3)cc(=O)c12`, 4.58 µM.
With `CC(C)CCC(=O)Oc1cc(O)cc2oc(-c3ccc(O)c(O)c3)cc(=O)c12` the figure was 2.71 µM.
Turning to `CCCCCCCCCCOc1cc(O)cc2oc(-c3ccc(O)c(O)c3)cc(=O)c12`, the EC50 came out at 33 µM.
Consider `O=c1cc(-c2ccc(O)c(O)c2)oc2cc(O)cc(O)c12` [LUTEOLIN], for which the concentration giving a half-maximal response (EC50) turned out to be 1.45 µM.
Regarding `COc1cc(O)cc2oc(-c3ccc(O)c(O)c3)cc(=O)c12`, the EC50 turned out to be 4.35 µM.
Next, `CCCC(=O)Oc1cc(O)cc2oc(-c3ccc(O)c(O)c3)cc(=O)c12`: 1.82 µM; `CCCCC(=O)Oc1cc(O)cc2oc(-c3ccc(O)c(O)c3)cc(=O)c12`: 0.869 µM; `O=c1cc(-c2ccc(O)c(O)c2)oc2cc(O)cc(OCCCCc3ccccc3)c12`: 2.59 µM.
With `O=C(Oc1cc(O)cc2oc(-c3ccc(O)c(O)c3)cc(=O)c12)c1ccccc1`, the EC50 turned out to be 11.2 µM.
The molecule `CCC(=O)Oc1cc(O)cc2oc(-c3ccc(O)c(O)c3)cc(=O)c12` displayed an EC50 of 31 µM.
`CCOc1cc(-c2cc(=O)c3c(O)cc(O)cc3o2)ccc1O` displayed an EC50 of 12.9 µM.
With `CC(=O)Oc1cc(O)cc2oc(-c3ccc(O)c(O)c3)cc(=O)c12` the figure was 5.37 µM.
Turning to `CC(C)C(=O)Oc1cc(O)cc2oc(-c3ccc(O)c(O)c3)cc(=O)c12`, the concentration for a half-maximal effect (EC50) came to 0.046 µM.
